Source: EPA's CvTdb concentration-time database

Experiments:
[1] = test system: Rat; assay: concentration in plasma after dosing; settings: 1.5 h; dosed: 2-Methyltetrahydrofuran; 40 mg/kg; iv; Male; Harlan Sprague Dawley
[2] = test system: Rat; assay: concentration in brain after dosing; settings: 4 h; dosed: 2-Methyltetrahydrofuran; 40 mg/kg; iv; Male; Harlan Sprague Dawley
[3] = test system: Rat; assay: concentration in brain after dosing; settings: 0.2 h; dosed: 2-Methyltetrahydrofuran; 40 mg/kg; iv; Male; Harlan Sprague Dawley
[4] = test system: Rat; assay: concentration in brain after dosing; settings: 0.5 h; dosed: 2-Methyltetrahydrofuran; 40 mg/kg; iv; Female; Harlan Sprague Dawley
[5] = test system: Rat; assay: concentration in brain after dosing; settings: 2 h; dosed: 2-Methyltetrahydrofuran; 40 mg/kg; iv; Male; Harlan Sprague Dawley
[6] = test system: Rat; assay: concentration in plasma after dosing; settings: 0.2 h; dosed: 2-Methyltetrahydrofuran; 40 mg/kg; iv; Male; Harlan Sprague Dawley
[7] = test system: Rat; assay: concentration in brain after dosing; settings: 0.2 h; dosed: 2-Methyltetrahydrofuran; 40 mg/kg; iv; Male; Harlan Sprague Dawley; remark: listed apart in the source
[8] = test system: Rat; assay: concentration in plasma after dosing; settings: dosed: Fluorotelomer alcohol 8+2, 12 mg/kg, oral, Male, Harlan Sprague Dawley
[9] = test system: Rat; assay: concentration in plasma after dosing; settings: 192 h; dosed: Fluorotelomer alcohol 8+2; 24 mg/kg; oral; Male; Harlan Sprague Dawley
[10] = test system: Rat; assay: concentration in plasma after dosing; settings: 192 h; dosed: 678-39-7; 40 mg/kg; iv; Male; F344
[11] = test system: Rat; assay: concentration in plasma after dosing; settings: 3 h; dosed: Fluorotelomer alcohol 8+2; 12 mg/kg; oral; Male; Harlan Sprague Dawley
[12] = test system: Rat; assay: concentration in plasma after dosing; settings: dosed: Fluorotelomer alcohol 8+2, 12 mg/kg, oral, Male, Harlan Sprague Dawley; remark: listed apart in the source
[13] = test system: Rat; assay: concentration in plasma after dosing; settings: 1.5 h; dosed: Perfluorohexanoic Acid; 40 mg/kg; iv; Male; F344
[14] = test system: Rat; assay: concentration in kidney after dosing; settings: 6 h; dosed: Perfluorohexanoic Acid; 80 mg/kg; oral; Male; Harlan Sprague Dawley
[15] = test system: Rat; assay: concentration in liver after dosing; settings: 6 h; dosed: Perfluorohexanoic Acid; 80 mg/kg; oral; Male; Harlan Sprague Dawley
[16] = test system: Rat; assay: concentration in kidney after dosing; settings: 6 h; dosed: Perfluorohexanoic Acid; 80 mg/kg; oral; Female; Harlan Sprague Dawley
[17] = test system: Rat; assay: concentration in plasma after dosing; settings: 0.75 h; dosed: Perfluorohexanoic Acid; 40 mg/kg; iv; Female; Harlan Sprague-Dawley
[18] = test system: human; assay: amount in urine after dosing (umol)
Method in brief: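 Concentration-versus-time or amount-versus-time points were compiled from published in vivo toxicokinetic studies and from two structured collections. The studies were found by PubMed searching, classifier screening and manual review. Points were mostly digitised from plot screenshots with WebPlotDigitizer, otherwise copied from tables, and kept in the reported units. Dose, route, subject details and medium were curated by hand from each paper, and sampling and analytical methods follow each source and were often unreported.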

[19] = test system: Rat; assay: concentration in plasma after dosing; settings: 1848 h; dosed: Perfluorooctane Sulfonate; 2 mg/kg; oral; Female; Harlan Sprague Dawley
[20] = test system: Rat; assay: concentration in brain after dosing; settings: 24 h; dosed: Perfluorooctane Sulfonate; 2 mg/kg; oral; Female; Harlan Sprague Dawley
[21] = test system: Rat; assay: concentration in brain after dosing; settings: 24 h; dosed: Perfluorooctane Sulfonate; 20 mg/kg; oral; Male; Harlan Sprague Dawley
[22] = test system: Rat; assay: concentration in brain after dosing; settings: 24 h; dosed: Perfluorooctane Sulfonate; 20 mg/kg; oral; Female; F344
[23] = test system: Rat; assay: concentration in plasma after dosing; settings: dosed: Perfluorooctane Sulfonate, 2 mg/kg, iv, Male, F344
[24] = test system: Rat; assay: concentration in liver after dosing; settings: 1848 h; dosed: Perfluorooctane Sulfonate; 2 mg/kg; oral; Female; Harlan Sprague Dawley
[25] = test system: Rat; assay: concentration in plasma after dosing; settings: 0.5 h; dosed: Gemfibrozil; 4.29 mg/kg; oral; Male; Sprague-Dawley

CC1CCCO1 (stereo not given) [2-Methyltetrahydrofuran]
Settings | concentration in brain [ng/mL] | concentration in plasma [ng/mL]
[1] | – | 19300
[2] | 184 | –
[3] | 30800 | –
[4] | 12700 | –
[5] | 7820 | –
[6] | – | 32200
[7] | 24900 | –

O=C(O)CCC(F)(F)C(F)(F)C(F)(F)C(F)(F)C(F)(F)C(F)(F)C(F)(F)F [Fluorotelomer acid 7+3]
concentration in plasma [ng/mL]
Settings | 0.5 h | 9 h | 48 h | 192 h
[8] | – | – | 245 | 25.5
[12] | 133 | 218 | – | –

Settings | concentration in plasma [ng/mL]
[9] | 40.8
[10] | 48.1
[11] | 866

O=C(O)C(F)(F)C(F)(F)C(F)(F)C(F)(F)C(F)(F)F [Perfluorohexanoic Acid]
Settings | concentration in kidney [ng/g] | concentration in liver [ng/g] | concentration in plasma [ng/mL]
[13] | – | – | 320
[14] | 10600 | – | –
[15] | – | 15400 | –
[16] | 9420 | – | –
[17] | – | – | 113

CC(O)C(C)(C)O (stereo not given) [2-methyl-2,3-butanediol]
[18], dosed: tert-amyl methyl ether, inhalation, duration: 4 hr
Settings | amount in urine
0.2902 h, 38.4 ppm | 3.72
6.051 h, 3.8 ppm | 2.15
6.373 h, 38.4 ppm | 16.5
12.12 h, 3.8 ppm | 3.45
12.25 h, 38.4 ppm | 30.5
18.08 h, 3.8 ppm | 2.56
18.3 h, 38.4 ppm | 29.8
24.08 h, 3.8 ppm | 3.27
24.35 h, 38.4 ppm | 31.2
30.04 h, 3.8 ppm | 2.77
30.25 h, 38.4 ppm | 25.2
36.13 h, 3.8 ppm | 2.42
36.31 h, 38.4 ppm | 28.1
42.02 h, 3.8 ppm | 1.67
42.34 h, 38.4 ppm | 17
47.89 h, 3.8 ppm | 2.12
48.2 h, 38.4 ppm | 23.9
54.05 h, 3.8 ppm | 1.93
54.23 h, 38.4 ppm | 14.1
59.94 h, 3.8 ppm | 1.6
60.36 h, 38.4 ppm | 18.1
66.02 h, 3.8 ppm | 1.63
66.19 h, 38.4 ppm | 12.1
71.9 h, 3.8 ppm | 1.44
72.24 h, 38.4 ppm | 11.2
225 s, 3.8 ppm | 0.476

[18], dosed: tert-amyl methyl ether, oral
Settings | amount in urine
0.2379 h, 5 mg | 0.118
6.002 h, 15 mg | 1.07
6.23 h, 5 mg | 0.379
11.79 h, 15 mg | 1.97
12.07 h, 5 mg | 0.593
17.9 h, 15 mg | 2.14
18.15 h, 5 mg | 0.435
24 h, 15 mg | 2.43
24.24 h, 5 mg | 0.394
29.83 h, 15 mg | 2.27
30.07 h, 5 mg | 0.532
35.87 h, 15 mg | 2.31
36.08 h, 5 mg | 0.4
41.73 h, 15 mg | 1.29
42.17 h, 5 mg | 0.374
47.83 h, 15 mg | 1.66
48.27 h, 5 mg | 0.367
53.95 h, 15 mg | 1.48
54.08 h, 5 mg | 0.38
59.71 h, 15 mg | 1.02
60.18 h, 5 mg | 0.324
65.84 h, 15 mg | 0.758
66.2 h, 5 mg | 0.264
71.94 h, 15 mg | 1.05
72 h, 5 mg | 0.243
77.76 h, 15 mg | 1.07
78.1 h, 5 mg | 0.243
83.97 h, 15 mg | 0.611
84.2 h, 5 mg | 0.244
89.71 h, 15 mg | 0.61
90 h, 5 mg | 0.214
95.84 h, 15 mg | 0.463
96.03 h, 5 mg | 0.188
235 s, 15 mg | 0.223

O=S(=O)([O-])C(F)(F)C(F)(F)C(F)(F)C(F)(F)C(F)(F)C(F)(F)C(F)(F)C(F)(F)F [Perfluorooctane Sulfonate]
Settings | concentration in brain [ng/g] | concentration in liver [ng/g] | concentration in plasma [ng/mL]
[19] | – | – | 987
[20] | 553 | – | –
[21] | 11600 | – | –
[22] | 15200 | – | –
[24] | – | 5940 | –

[23]
Settings | concentration in plasma [ng/mL]
12 h | 4350
864 h | 995
3216 h | 99.5

CC(C)(O)C(=O)O [2-hydroxyisobutyrate]
[18], dosed: methyl tert-butyl ether, oral
Settings | amount in urine
0 h, 5 mg | 0.0411
6.05 h, 15 mg | 3.18
6.268 h, 5 mg | 1.19
12.12 h, 5 mg | 2.99
12.19 h, 15 mg | 8.45
18.04 h, 15 mg | 10.7
18.39 h, 5 mg | 3.79
24.12 h, 15 mg | 9.14
24.44 h, 5 mg | 3.07
29.96 h, 15 mg | 11.8
30.29 h, 5 mg | 3.64
36.26 h, 15 mg | 9.95
36.46 h, 5 mg | 2.37
42.05 h, 15 mg | 4.96
42.31 h, 5 mg | 1.27
48.24 h, 15 mg | 2.63
48.47 h, 5 mg | 0.849
54.1 h, 15 mg | 3.08
54.53 h, 5 mg | 0.89
59.87 h, 15 mg | 1.63
60.27 h, 5 mg | 0.438
66.05 h, 15 mg | 0.953
66.44 h, 5 mg | 0.123
71.92 h, 15 mg | 0.593
72.6 h, 5 mg | 0.0411
77.99 h, 15 mg | 0.596
83.85 h, 15 mg | 0.357
90.03 h, 15 mg | 0.279
95.89 h, 15 mg | 0.322

[18], inhalation, duration: 4 hr
Settings | amount in urine
0 h, dosed: methyl tert-butyl ether, 4.5 ppm | 10.8
0.116 h, dosed: methyl tert-butyl ether, 38.7 ppm | 17.8
0.1579 h, dosed: ethyl tert-butyl ether, 40.6 ppm | 13.3
0.2123 h, dosed: ethyl tert-butyl ether, 4.5 ppm | 11.1
6 h, dosed: ethyl tert-butyl ether, 40.6 ppm | 41
6.115 h, dosed: ethyl tert-butyl ether, 4.5 ppm | 19.1
6.219 h, dosed: methyl tert-butyl ether, 38.7 ppm | 71.9
6.261 h, dosed: methyl tert-butyl ether, 4.5 ppm | 20.2
12 h, dosed: ethyl tert-butyl ether, 40.6 ppm | 65.3
12 h, dosed: methyl tert-butyl ether, 4.5 ppm | 26.8
12.13 h, dosed: methyl tert-butyl ether, 38.7 ppm | 147
12.31 h, dosed: ethyl tert-butyl ether, 4.5 ppm | 23.3
18 h, dosed: ethyl tert-butyl ether, 40.6 ppm | 61.2
18.26 h, dosed: methyl tert-butyl ether, 4.5 ppm | 21.8
18.32 h, dosed: ethyl tert-butyl ether, 4.5 ppm | 21.5
18.4 h, dosed: methyl tert-butyl ether, 38.7 ppm | 149
24 h, dosed: ethyl tert-butyl ether, 40.6 ppm | 50.2
24 h, dosed: methyl tert-butyl ether, 4.5 ppm | 24.3
24.14 h, dosed: methyl tert-butyl ether, 38.7 ppm | 134
24.23 h, dosed: ethyl tert-butyl ether, 4.5 ppm | 20.8
30 h, dosed: ethyl tert-butyl ether, 40.6 ppm | 70.5
30.26 h, dosed: methyl tert-butyl ether, 4.5 ppm | 27.8
30.41 h, dosed: ethyl tert-butyl ether, 4.5 ppm | 22.2
30.42 h, dosed: methyl tert-butyl ether, 38.7 ppm | 132
36.1 h, dosed: methyl tert-butyl ether, 4.5 ppm | 18.2
36.14 h, dosed: methyl tert-butyl ether, 38.7 ppm | 85.6
36.21 h, dosed: ethyl tert-butyl ether, 40.6 ppm | 51
36.28 h, dosed: ethyl tert-butyl ether, 4.5 ppm | 14.6
42.16 h, dosed: ethyl tert-butyl ether, 40.6 ppm | 41.8
42.16 h, dosed: methyl tert-butyl ether, 4.5 ppm | 14.4
42.29 h, dosed: methyl tert-butyl ether, 38.7 ppm | 63
42.3 h, dosed: ethyl tert-butyl ether, 4.5 ppm | 13.6
48.13 h, dosed: methyl tert-butyl ether, 38.7 ppm | 41.8
48.16 h, dosed: ethyl tert-butyl ether, 40.6 ppm | 34.3
48.47 h, dosed: ethyl tert-butyl ether, 4.5 ppm | 14.4
54.21 h, dosed: ethyl tert-butyl ether, 40.6 ppm | 30.1
54.31 h, dosed: methyl tert-butyl ether, 38.7 ppm | 48.6
60.15 h, dosed: methyl tert-butyl ether, 38.7 ppm | 33.6
60.16 h, dosed: ethyl tert-butyl ether, 40.6 ppm | 37.6
66.16 h, dosed: ethyl tert-butyl ether, 40.6 ppm | 20.9
66.32 h, dosed: methyl tert-butyl ether, 38.7 ppm | 24
72.06 h, dosed: methyl tert-butyl ether, 38.7 ppm | 17.8
72.16 h, dosed: ethyl tert-butyl ether, 40.6 ppm | 17.5

Cc1ccc(C)c(OCCCC(C)(C)C(=O)O)c1 [Gemfibrozil]
Settings | concentration in plasma [ng/mL]
[25] | 570
